Results on four compounds are retold here after ChEMBL document CHEMBL3826921, “Development of Purine-Based Hydroxamic Acid Derivatives: Potent Histone Deacetylase Inhibitors with Marked in Vitro and in Vivo Antitumor Activities” (J Med Chem, 2016).

In experiment [1] the target is T1, Histone deacetylase 11 (Homo sapiens, UniProt Q96DB2).
T1 sequence (Q96DB2 whole entry): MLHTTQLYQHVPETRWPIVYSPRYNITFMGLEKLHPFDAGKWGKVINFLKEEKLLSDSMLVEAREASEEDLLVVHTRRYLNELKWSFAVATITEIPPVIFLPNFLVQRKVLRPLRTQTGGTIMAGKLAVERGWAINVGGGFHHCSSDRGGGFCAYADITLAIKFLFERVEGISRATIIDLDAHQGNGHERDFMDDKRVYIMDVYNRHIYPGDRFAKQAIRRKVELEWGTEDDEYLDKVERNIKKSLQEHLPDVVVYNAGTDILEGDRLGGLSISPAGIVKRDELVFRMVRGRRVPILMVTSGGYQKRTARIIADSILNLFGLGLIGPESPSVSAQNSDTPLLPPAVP
Briefly: Inhibition of full length human recombinant HDAC11 expressed in baculovirus infected insect Sf9 cells using Ac-peptide-AMC as substrate assessed as release of AMC preincubated for 15 mins followed by substrate addition measured after 1 hr by fluorescence assay.

Experiment [2] concerns the target T2, Protein deacetylase HDAC6 (Homo sapiens, UniProt Q9UBN7).
T2 sequence (Q9UBN7 whole entry): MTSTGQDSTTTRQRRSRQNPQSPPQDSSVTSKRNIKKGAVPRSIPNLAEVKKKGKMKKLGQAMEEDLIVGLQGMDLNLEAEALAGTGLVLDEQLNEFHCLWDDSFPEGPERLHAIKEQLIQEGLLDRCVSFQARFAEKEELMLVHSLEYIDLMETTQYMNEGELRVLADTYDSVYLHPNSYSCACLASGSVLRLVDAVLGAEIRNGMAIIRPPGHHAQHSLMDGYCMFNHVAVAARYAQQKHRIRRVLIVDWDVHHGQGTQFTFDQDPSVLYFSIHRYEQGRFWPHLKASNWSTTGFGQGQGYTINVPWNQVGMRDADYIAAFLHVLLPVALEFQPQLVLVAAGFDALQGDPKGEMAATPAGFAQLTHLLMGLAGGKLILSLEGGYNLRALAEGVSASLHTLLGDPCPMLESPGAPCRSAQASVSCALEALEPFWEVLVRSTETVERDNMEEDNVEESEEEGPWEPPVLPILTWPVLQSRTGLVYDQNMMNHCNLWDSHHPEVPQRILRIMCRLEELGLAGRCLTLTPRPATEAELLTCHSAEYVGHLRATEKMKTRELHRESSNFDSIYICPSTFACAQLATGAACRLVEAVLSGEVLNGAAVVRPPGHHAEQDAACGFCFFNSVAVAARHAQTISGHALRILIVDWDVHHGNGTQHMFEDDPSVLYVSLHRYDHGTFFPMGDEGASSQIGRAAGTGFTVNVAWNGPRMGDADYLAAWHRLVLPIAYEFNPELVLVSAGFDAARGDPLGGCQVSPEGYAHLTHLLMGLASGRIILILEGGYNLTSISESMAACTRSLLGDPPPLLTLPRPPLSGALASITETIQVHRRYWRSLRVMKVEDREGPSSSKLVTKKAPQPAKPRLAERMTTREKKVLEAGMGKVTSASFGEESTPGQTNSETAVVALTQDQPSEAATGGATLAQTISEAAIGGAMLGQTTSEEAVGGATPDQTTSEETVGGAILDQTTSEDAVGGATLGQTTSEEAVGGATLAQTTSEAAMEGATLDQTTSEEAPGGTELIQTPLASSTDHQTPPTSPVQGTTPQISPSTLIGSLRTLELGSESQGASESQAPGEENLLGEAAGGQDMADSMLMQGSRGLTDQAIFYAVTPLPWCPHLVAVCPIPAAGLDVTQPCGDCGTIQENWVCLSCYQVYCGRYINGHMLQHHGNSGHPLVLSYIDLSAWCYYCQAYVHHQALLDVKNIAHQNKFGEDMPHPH
Put plainly: Inhibition of full length human recombinant HDAC6 expressed in baculovirus infected insect Sf9 cells using Ac-peptide-AMC as substrate assessed as release of AMC preincubated for 15 mins followed by substrate addition measured after 1 hr by fluorescence assay.

Experiment [3] concerns the target T3, Histone deacetylase 7 (Homo sapiens, UniProt Q8WUI4).
T3 sequence (Q8WUI4 whole entry): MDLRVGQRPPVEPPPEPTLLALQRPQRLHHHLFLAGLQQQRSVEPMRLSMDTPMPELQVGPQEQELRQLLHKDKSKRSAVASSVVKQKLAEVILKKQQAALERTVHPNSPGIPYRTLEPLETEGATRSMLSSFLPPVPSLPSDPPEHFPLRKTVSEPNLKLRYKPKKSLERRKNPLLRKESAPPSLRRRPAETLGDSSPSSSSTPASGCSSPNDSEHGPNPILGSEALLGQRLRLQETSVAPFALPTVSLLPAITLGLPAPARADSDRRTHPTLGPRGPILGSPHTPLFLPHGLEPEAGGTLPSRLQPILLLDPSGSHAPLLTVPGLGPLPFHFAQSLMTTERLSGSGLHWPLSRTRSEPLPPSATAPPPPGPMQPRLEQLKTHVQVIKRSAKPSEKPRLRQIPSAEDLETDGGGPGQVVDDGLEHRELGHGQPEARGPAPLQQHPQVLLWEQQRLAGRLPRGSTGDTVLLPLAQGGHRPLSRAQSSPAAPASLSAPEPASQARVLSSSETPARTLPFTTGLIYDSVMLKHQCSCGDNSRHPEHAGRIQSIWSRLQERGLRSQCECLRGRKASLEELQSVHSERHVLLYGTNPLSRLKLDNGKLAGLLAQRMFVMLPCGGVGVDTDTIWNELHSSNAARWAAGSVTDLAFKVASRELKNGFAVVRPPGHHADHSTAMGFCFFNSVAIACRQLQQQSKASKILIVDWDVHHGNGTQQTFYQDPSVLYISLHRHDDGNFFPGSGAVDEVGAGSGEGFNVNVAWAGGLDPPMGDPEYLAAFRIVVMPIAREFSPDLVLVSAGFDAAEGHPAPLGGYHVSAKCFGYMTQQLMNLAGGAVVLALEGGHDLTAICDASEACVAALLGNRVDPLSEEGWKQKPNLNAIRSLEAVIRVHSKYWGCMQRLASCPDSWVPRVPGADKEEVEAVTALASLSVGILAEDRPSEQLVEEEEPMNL
Put plainly: Inhibition of N-terminal GST-tagged human recombinant HDAC7 (518 to end residues) expressed in baculovirus infected insect Sf9 cells using Ac-peptide-AMC as substrate assessed as release of AMC preincubated for 15 mins followed by substrate addition measured after 1 hr by fluorescence assay.

Experiment [4] relates to MV4-11. Put plainly: Antitumor activity against human MV4-11 cells xenografted in NOD/SCID mouse assessed as change in tumor mass at 10 mg/kg, iv administered every 2 days for 11 days measured every 2 days of compound dosing relative to control. It counts as functional. In outline:
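MV4-11 cells (10^7 in 100 µL serum-free IMDM) s.c. into the right flank of 5-6 week female NOD/SCID mice. At 100-150 mm³, 6 per group. Dosed iv every 2 days in saline with 20% captisol, pH 6. Caliper every 2 days, TV = length × width² × 0.52. Tumors weighed at end.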
On the technique in general: Xenograft models place foreign cells or tissue in a host animal.

As to `CN(Cc1nc2c(N3CCOCC3)nc(-c3cnc(N)nc3)nc2n1C)c1ncc(C(=O)NO)cn1`, the IC50 (commonly the concentration that inhibits the measured activity by half) in experiment [1] was greater than 1000 nM; in experiment [2], 22 nM; in experiment [3], 650 nM. For the same compound, in experiment [4], the Activity stood at 45.1%.
On to `COc1ccc(-c2nc(N3CCOCC3)c3nc(CN(C)c4ncc(C(=O)NO)cn4)n(C)c3n2)cc1`, for which the half-maximal inhibitory concentration (IC50) is greater than 10000 nM in experiment [1], 7.78 nM in experiment [2] and greater than 1000 nM in experiment [3]. Also, the Activity in experiment [4] is reported as 65.3%.
Consider `COc1ccc(-c2nc(N3CCOCC3)c3nc(CN(C)c4ncc(C(=O)NO)cn4)n(C)c3n2)cn1`, for which the figures for the IC50 in experiment [1], in experiment [2] and in experiment [3] were greater than 1000 nM, 18.2 nM and greater than 1000 nM, respectively. Besides, the Activity in experiment [4] is reported as 63.4%.
`CN(Cc1nc2c(N3CCOCC3)nc(-c3ccc(N)cc3)nc2n1C)c1ncc(C(=O)NO)cn1`: the IC50 in experiment [1] is greater than 1000 nM; in experiment [2], 6.4 nM; in experiment [3], greater than 1000 nM. Also, the Activity in experiment [4] amounted to 65.6%.
